Compounds with a hit are over-represented: about 2% of the library has one in this group of screens.
STAT3 act-1: STAT3 signaling activation | activation (% of control), % at 5.6 µM | AID 871 | actives 0.91% (n = 190,000) | U3A cells, IL-6 STAT3-luciferase reporter, luminescence; 100% = signal with IL-6 EC80 alone;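 active means activation above the screen-wide mean of compound activation plus 3 SD, cut at about 130% in these data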
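Material: human STAT1-deficient U3A cells with stable STAT3-luciferase reporter / Probe or stimulus: IL-6 stimulus at 33 ng/mL final / Schedule: 1 h compound pre-exposure, 6 h IL-6 stimulation, 37 °C / Technique: luminescence / Read-out basis: percent of IL-6-only median luminescence / Control set: IL-6-only high control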
HSP90 inh: blocks HSP90-mediated luciferase refolding in reticulocyte lysate; Rabbit reticulocyte lysate, luciferase refolding luminescence, 3 h; inhibition, % at 5.6 µM; actives 0.91% (n = 290,000);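 active means inhibition above the screen-wide mean plus 3 SD, computed separately per campaign, cut at about 16% in these data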;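 further: inhibitors lower the luminescence because luciferase stays unfolded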
STAT1 inh: STAT1 signaling inhibition | NIH 3T3 STAT1-luciferase reporter, IFN-gamma, luminescence | inhibition, % at 5.5 µM | actives 0.35% (n = 200,000) | AID 920;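 active means inhibition above a set limit, the mean inhibition across all tested compounds plus 3 SD, cut at about 34% in these data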
STAT3 inh-1: inhibitors of IL-6 induced STAT3 signaling. actives 0.89% (n = 190,000). U3A cells, IL-6 STAT3-luciferase reporter, luminescence; host cell line lacks STAT1. AID 862. inhibition, % at 5.5 µM;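 active means inhibition above the mean inhibition across all screened compounds plus 3 SD, cut at about 44% in these data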
STAT3 inh-2: confirmation of STAT3 signaling inhibitors; shares compounds with STAT3 inh-1; U3A cells, IL-6 STAT3 luciferase reporter, luminescence; cell line lacks STAT1; inhibition, % at 5.7 µM; actives 45% (n = 1,200); AID 1265;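 active means inhibition above the hit cutoff computed for the primary STAT3 screen, cut at about 44% in these data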
NFkB inh STAT3ct: inhibits NF-kappaB, counter-screen to STAT3 inhibitors. shares compounds with STAT3 inh-1. HEK293T NF-kB luciferase reporter, TNF-alpha induced. inhibition, % at 5.7 µM. actives 36% (n = 1,200). AID 1308;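 active means inhibition above the mean of solvent-only control wells plus 3 SD, cutoff set per campaign, cut at about 13% in these data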
STAT1 inh STAT3c: counter-screen for STAT3 inhibitors: STAT1 inhibition; shares compounds with STAT3 inh-1; NIH 3T3 STAT1-luciferase reporter, IFN-gamma induced, luminescence; inhibition, % at 5.7 µM; actives 27% (n = 1,200);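 active means inhibition above the mean plus 3 SD of solvent-only control wells, limit set per screening run, cut at about 16% in these data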
STAT3 act-2: confirmation of STAT3 signaling activators | shares compounds with STAT3 act-1 | U3A STAT3-luciferase reporter, IL-6 potentiation, luminescence; U3A cells lack STAT1; 100 means same as IL-6 alone | potentiation (% of control), % at 5.7 µM | actives 64% (n = 1,200);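 active means percent activation of the STAT3 luciferase reporter above a set limit taken from the earlier primary screen, cut at about 130% in these data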
NFkB act STAT3ct: NF-kappaB activation in STAT3 activator counter-screen | shares compounds with STAT3 act-1 | human cells, NF-kappaB reporter activation | activation (% of control), % at 5.7 µM | actives 11% (n = 1,200); in the data active means activation above about 120%;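 further: reporter induced by TNF-alpha stimulation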
STAT1 act STAT3c: counter-screen for STAT3 activators: STAT1 activation; NIH 3T3 STAT1-luciferase reporter, IFN-gamma, luminescence; actives 13% (n = 1,200); activation (% of control), % at 5.7 µM; shares compounds with STAT3 act-1;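 active means activation above the solvent-only control well mean plus 3 SD, set per screening run, cut at about 120% in these data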
HSP90 inh confirm: HSP90 inhibition, confirmation assay | shares compounds with HSP90 inh | rabbit reticulocyte lysate, luciferase refolding luminescence, 3 h | inhibition, % at 5.9 µM | actives 64% (n = 2,300); in the data active means inhibition above about 18%
FLuc counter: firefly luciferase inhibition, HSP90 counter-screen; inhibition, % at 5.9 µM; purified native firefly luciferase, luminescence; actives 48% (n = 2,300); shares compounds with HSP90 inh;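 active means inhibition above the mean inhibition of all tested sample wells plus 3 SD, cut at about 10% in these data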
Target sequence (P08659 whole entry, looked up): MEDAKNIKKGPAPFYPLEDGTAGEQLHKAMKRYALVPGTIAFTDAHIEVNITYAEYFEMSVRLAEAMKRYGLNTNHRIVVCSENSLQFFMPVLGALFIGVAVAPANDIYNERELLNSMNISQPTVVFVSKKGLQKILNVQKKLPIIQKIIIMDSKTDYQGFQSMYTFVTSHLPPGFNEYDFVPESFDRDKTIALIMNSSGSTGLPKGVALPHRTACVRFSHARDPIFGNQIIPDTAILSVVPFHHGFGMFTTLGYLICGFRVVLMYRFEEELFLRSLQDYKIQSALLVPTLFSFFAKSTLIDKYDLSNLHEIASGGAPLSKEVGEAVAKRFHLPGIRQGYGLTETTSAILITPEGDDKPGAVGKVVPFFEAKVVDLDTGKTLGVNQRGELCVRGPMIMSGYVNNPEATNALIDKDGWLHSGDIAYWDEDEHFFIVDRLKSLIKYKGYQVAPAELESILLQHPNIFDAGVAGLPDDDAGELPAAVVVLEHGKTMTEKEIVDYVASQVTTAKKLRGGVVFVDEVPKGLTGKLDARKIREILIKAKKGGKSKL
Hits are given with their value; 0 = inactive; - = not tested or not shown.

SMILES | STAT3 act-1 | HSP90 inh | STAT1 inh | STAT3 inh-1 | others
O=C1C2CCN(CC2)[C@@H]1Cc1ccc2ccccc2c1O | 0 | 0 | 0 | 0
COC(=O)c1ccccc1N=Cc1c(O)[nH]c(=S)[nH]c1=O | 0 | 0 | 0 | 0
O=C(COc1ccccc1)N1CCN(Cc2c[nH]c3ccccc23)CC1 | 0 | 0 | 0 | 0
C[C@H]1O[C@@H](OC2CC[C@]3(C=O)[C@H]4CC[C@]5(C)[C@@H](C6=CC(=O)OC6)CC[C@]5(O)[C@@H]4CC[C@]3(O)C2)CC2OC(C)(C)OC21 (some centres undefined) | - | 0 | - | -
NCCc1nc2ccccc2s1 | 133.3 | 0 | 0 | 0
O=c1[nH]c(=S)[nH]c(O)c1N=Nc1ccc2c(c1)OCCO2 | - | 0 | - | -
CCN(CC)C(=O)c1ccc(NC(=O)Nc2ccccc2F)cc1 | 0 | 55.4 | 61.6 | 85.8
CC(=O)Nc1ccc(OC(=O)c2ccccc2N)cc1 | 0 | 0 | 0 | 0
CCCCOP(=O)(CN1CCOCC1)OCCCC | 0 | 0 | 0 | 0
CC(C(=O)c1cn(C)c2ccccc12)c1ccccc1 (centres undefined) | 0 | 0 | 0 | 0
CCOP(=O)(OCC)C(NC(=O)CN1C(=O)c2ccccc2S1(=O)=O)C(Cl)(Cl)Cl (centres undefined) | 0 | 0 | 0 | 0
COc1ccccc1N1C(=O)NC(=O)C2(Cc3cc(C)ccc3N(C)C2)C1=O (centres undefined) | 0 | 0 | 0 | 0
Cc1cc(C)cc(N2C(=O)NC(=O)/C(=C\C=C\c3ccco3)C2=O)c1 | 0 | 0 | 0 | 0
Cc1cc(C)cc(N2C(=O)NC(=O)/C(=C\c3cc(C)n(C)c3C)C2=O)c1 | 0 | 0 | 0 | 0
C[C@H]1O[C@@H](O[C@H]2[C@@H](O)C[C@H](O[C@H]3[C@@H](O)C[C@H](O[C@H]4CC[C@@]5(C)[C@H](CC[C@@H]6[C@@H]5CC[C@]5(C)[C@@H](C7=CC(=O)OC7)CC[C@]65O)C4)O[C@@H]3C)O[C@@H]2C)C[C@H](O)[C@@H]1O | 0 | 0 | 0 | 82.8 | STAT3 inh-2=81.1;NFkB inh STAT3ct=0;STAT1 inh STAT3c=0
CN1C(=O)C(Cc2cccc3ccccc23)C(=O)N(C)C1=O | 0 | 0 | 0 | 0
O=c1[nH]c(=O)n(CCC2=CCCCC2)c(O)c1C=NC1CCN(Cc2ccccc2)CC1 | 0 | 0 | 0 | 62.5 | STAT3 inh-2=69.3;NFkB inh STAT3ct=29.5;STAT1 inh STAT3c=0
CC(C)(C)n1cc(C(=O)c2ccc3ccccc3c2O)cn1 | 0 | 49.2 | 0 | 64.8 | STAT3 inh-2=0;NFkB inh STAT3ct=0;STAT1 inh STAT3c=0;HSP90 inh confirm=59.8;FLuc counter=58.0
CC1CCN(C(=O)c2ccc(N3CC4CC(C3)c3cccc(=O)n3C4)c([N+](=O)[O-])c2)CC1 (centres undefined) | 0 | 0 | 0 | 0
CSc1nc(N)c(N=Nc2ccc([As](=O)(O)O)cc2)c(=O)[nH]1 | - | 21.2 | - | - | HSP90 inh confirm=22.4;FLuc counter=0
CCc1ccc(CNCCc2c[nH]c3ccccc23)cc1 | - | 19.1 | - | - | HSP90 inh confirm=0;FLuc counter=0
C=CCn1c(O)c(/C(C)=N/N2CCN(C)CC2)c(=O)[nH]c1=O | - | 22.0 | - | - | HSP90 inh confirm=0;FLuc counter=0
CC#CP(=O)(OC)C(O)(CF)c1ccccc1 (centres undefined) | 0 | 0 | 0 | 0
CNC(=O)Oc1ccc(-c2cn3cc(Cl)ccc3n2)cc1 | 0 | 0 | 0 | 84.0 | STAT3 inh-2=68.0;NFkB inh STAT3ct=20.6;STAT1 inh STAT3c=0
c1ccc2c(CN3CCCCCC3)c[nH]c2c1 | 0 | 0 | 0 | 0
SMILES | STAT3 act-1 | HSP90 inh | STAT1 inh | STAT3 inh-1 | others
Nc1ccc2ccc3cccc[n+]3c2c1 | - | 0 | - | -
CN1C2CCC1/C(=C/c1ccccn1)C(=O)/C2=C\c1ccccn1 | 0 | 0 | 0 | 52.7 | STAT3 inh-2=0;NFkB inh STAT3ct=0;STAT1 inh STAT3c=0
c1ccc2c(CNC3CCCCCC3)c[nH]c2c1 | 151.7 | 0 | 0 | 0 | STAT3 act-2=139.2;NFkB act STAT3ct=0;STAT1 act STAT3c=0
CNC(=O)c1cccn(Cc2ccc(C(F)(F)F)cc2)c1=O | 0 | 0 | 37.1 | 46.3
CN1CCN(C(=O)COc2ccc(-c3nc4ccccc4s3)cc2)CC1 | 0 | 47.7 | 48.6 | 85.2 | HSP90 inh confirm=71.7;FLuc counter=69.0
CC(C)(C)n1cc(C(=O)c2ccccc2OCCCF)cn1 | - | 0 | - | -
Cc1ccnc(-n2c(-c3ccco3)nc3ccccc3c2=O)c1 | 0 | 0 | 0 | 0
CN1CCN(C(=O)COc2ccc3ccccc3c2)CC1 | - | 0 | - | -
CCCC(C)(COC(N)=O)COC(=O)NC(C)C (centres undefined) | 0 | 0 | 0 | 0
CCOC(=O)c1ccc(NC(=O)C2C3C=CC(O3)C2C(=O)O)cc1 (centres undefined) | 0 | 35.2 | 0 | 0 | HSP90 inh confirm=0;FLuc counter=0
CN(C)C(=O)Oc1ccc2c(c1)O/C(=C\c1cccc(Cl)c1)C2=O | - | 0 | - | -
COc1ccc(C2SCC(=O)Nc3c2c(C)nn3C2CCOC(C)(C)C2)cc1 (centres undefined) | 0 | 19.9 | 0 | 0 | HSP90 inh confirm=0;FLuc counter=0
CCCCCCOc1ccc(CN2CCN(C)CC2)cc1 | 0 | 18.6 | 0 | 0 | HSP90 inh confirm=38.9;FLuc counter=24.8
Cn1nc(-c2ccc(OCC(=O)N3CCN(Cc4ccccc4)CC3)cc2)c2ccccc2c1=O | 0 | 0 | 0 | 59.6 | STAT3 inh-2=48.7;NFkB inh STAT3ct=19.5;STAT1 inh STAT3c=17.0
Nc1ccccc1C(=O)OCCOc1ccccc1 | 0 | 0 | 0 | 57.6 | STAT3 inh-2=0;NFkB inh STAT3ct=0;STAT1 inh STAT3c=0
CN[C@H]1C[C@H]2O[C@@](C)([C@H]1OC)n1c3ccccc3c3c4c(c5c6ccccc6n2c5c31)C(=O)NC4 | 0 | 0 | 0 | 103.5 | STAT3 inh-2=105.4;NFkB inh STAT3ct=96.2;STAT1 inh STAT3c=26.2
CN(C)C(=O)Oc1ccc(OCc2nc3ccccc3[nH]2)cc1 | 0 | 27.3 | 0 | 57.5 | STAT3 inh-2=0;NFkB inh STAT3ct=0;STAT1 inh STAT3c=0;HSP90 inh confirm=52.0;FLuc counter=31.4
O=C(CCc1nnc2ccc(NCc3ccccc3)nn12)N1CCC2(CC1)OCCO2 | - | 0 | - | -
COCCCn1c(N)c(C(=O)NCc2ccco2)c2nc3ccccc3nc21 | - | 20.6 | - | - | HSP90 inh confirm=0;FLuc counter=0

Screens: PubChem, The Scripps Research Institute Molecular Screening Center
